Assay [1] deals with T1, SHC-transforming protein 1 (Homo sapiens) (UniProt P29353).
T1 sequence (whole entry): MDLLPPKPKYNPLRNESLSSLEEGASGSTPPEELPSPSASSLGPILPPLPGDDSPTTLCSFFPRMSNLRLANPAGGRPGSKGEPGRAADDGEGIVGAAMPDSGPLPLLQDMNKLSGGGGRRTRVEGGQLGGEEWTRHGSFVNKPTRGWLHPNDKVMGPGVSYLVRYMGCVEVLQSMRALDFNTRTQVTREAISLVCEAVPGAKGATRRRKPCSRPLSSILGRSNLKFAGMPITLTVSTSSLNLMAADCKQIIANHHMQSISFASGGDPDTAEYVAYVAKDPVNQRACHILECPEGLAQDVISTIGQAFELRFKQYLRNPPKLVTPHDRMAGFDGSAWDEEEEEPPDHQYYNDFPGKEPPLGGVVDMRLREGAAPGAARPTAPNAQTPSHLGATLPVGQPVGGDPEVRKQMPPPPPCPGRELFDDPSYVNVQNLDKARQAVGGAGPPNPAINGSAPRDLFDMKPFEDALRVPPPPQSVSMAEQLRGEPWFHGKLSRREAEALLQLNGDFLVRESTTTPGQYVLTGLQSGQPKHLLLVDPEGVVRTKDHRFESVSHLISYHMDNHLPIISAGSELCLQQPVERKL
In words: Inhibition of Shc Src homology 2 domain binding to cMet expressed in human B5/589 cells at 10 uM. Format: cell-based. In outline: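 B5/589 human mammary epithelial cells serum-starved 48 h, then exposed 1 h to peptide (10 μM) or none. HGF stimulation at 50 ng/mL for 20 min, then lysis in cold detergent buffer (pH 7.4). c-Met captured with biotinylated antibody on streptavidin resin; co-precipitated Shc and recovered c-Met detected by SDS-PAGE and immunoblot with chemiluminescence.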

The target of assay [2] is T1, SHC-transforming protein 1 (Homo sapiens). In words: (§1) Binding affinity to Shc Src homology 2 domain by fluorescence anisotropy. Summed up: (§2)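 Direct binding: 5 nM N-terminal fluorescein-labelled peptide in 10 mM HEPES, 150 mM NaCl pH 7.5 with 10% (v/v) DMSO; Shc SH2 protein serially diluted from 100 μM. Excitation 485 nm, parallel and perpendicular emission at 535 nm. Kd from fitting anisotropy versus protein concentration to a single-site binding model.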

Assay [3] has as its target T2, SHC-transforming protein 1 (Homo sapiens, UniProt P29353).
T2 sequence (P29353 whole entry): T1 sequence (whole entry)
The description is as §1. In outline: as §2

Activity calls are given as the source filed them. The rule behind the calls is not given here. Where a SMILES comes first, the peptide text is derived from it. [ ]: non-standard residue; d: D form. The star is where a group is joined. X2 = O=C(c1cc(N=C=S)ccc1-c1c2ccc(=O)cc-2oc2cc(O)ccc12)*; pY = N[C@@H](Cc1ccc(OP(=O)(O)O)cc1)C(=O)O; Ava = NCCCCC(=O)O; GABA = NCCCC(=O)O

In the case of `CC(=O)N[C@@H](CCCNC(=N)N)C(=O)N[C@@H](CCCNC(=N)N)C(=O)N[C@@H](CCCNC(=N)N)C(=O)N[C@@H](CCCNC(=N)N)C(=O)N[C@@H](CCCNC(=N)N)C(=O)N[C@@H](CCCNC(=N)N)C(=O)N[C@@H](CCCNC(=N)N)C(=O)N[C@@H](CCCNC(=N)N)C(=O)NCCOCCOCCOCCNC(=O)[C@H](CO)NC(=O)[C@H](CC(C)C)NC(=O)CNC(=O)[C@H](CCC(N)=O)NC(=O)[C@H](Cc1ccc(OP(=O)(O)O)cc1)NC(=O)CCCCNC(=O)c1cc(N=C=S)ccc1-c1c2ccc(=O)cc-2oc2cc(O)ccc12`, the result in assay [1] was Active. Regarding `CC(C)C[C@H](NC(=O)CNC(=O)[C@H](CCC(N)=O)NC(=O)[C@H](Cc1ccc(OP(=O)(O)O)cc1)NC(=O)[C@H](CC(C)C)NC(=O)CNC(=O)c1cc(N=C=S)ccc1-c1c2ccc(=O)cc-2oc2cc(O)ccc12)C(=O)N[C@@H](CO)C(N)=O` (HELM PEPTIDE1{[O=C(c1cc(N=C=S)ccc1-c1c2ccc(=O)cc-2oc2cc(O)ccc12)[*:2]].G.L.[O=C([C@H](Cc1ccc(OP(=O)(O)O)cc1)N[*:1])[*:2]].Q.G.L.S.[am]}$$$$V2.0), the outcome in assay [2] was inactive. Regarding `CC(C)C[C@H](NC(=O)CNC(=O)[C@H](CCC(N)=O)NC(=O)[C@H](Cc1ccc(OP(=O)(O)O)cc1)NC(=O)[C@H](CC(C)C)NC(=O)CCCNC(=O)c1cc(N=C=S)ccc1-c1c2ccc(=O)cc-2oc2cc(O)ccc12)C(=O)N[C@@H](CO)C(N)=O` ({X2-GABA}-L[pY]QGLS-NH2), the affinity in assay [3], expressed as Kd, was 8.6 µM. For the compound `CC(C)C[C@H](NC(=O)CNC(=O)[C@H](CCC(N)=O)NC(=O)[C@H](Cc1ccc(OP(=O)(O)O)cc1)NC(=O)CNC(=O)c1cc(N=C=S)ccc1-c1c2ccc(=O)cc-2oc2cc(O)ccc12)C(=O)N[C@@H](CO)C(N)=O` (HELM PEPTIDE1{[O=C(c1cc(N=C=S)ccc1-c1c2ccc(=O)cc-2oc2cc(O)ccc12)[*:2]].G.[O=C([C@H](Cc1ccc(OP(=O)(O)O)cc1)N[*:1])[*:2]].Q.G.L.S.[am]}$$$$V2.0), the result in assay [2] was inactive.

As to `CC[C@H](C)[C@H](NC(=O)[C@H](CCCCN)NC(=O)[C@@H](NC(=O)[C@H](CCC(N)=O)NC(=O)[C@H](CCCNC(=N)N)NC(C)=O)[C@@H](C)CC)C(=O)N[C@@H](Cc1c[nH]c2ccccc12)C(=O)N[C@@H](Cc1ccccc1)C(=O)N[C@@H](CCC(N)=O)C(=O)N[C@@H](CC(N)=O)C(=O)N[C@@H](CCCNC(=N)N)C(=O)N[C@@H](CCCNC(=N)N)C(=O)N[C@@H](CCSC)C(=O)N[C@@H](CCCCN)C(=O)N[C@@H](Cc1c[nH]c2ccccc12)C(=O)N[C@@H](CCCCN)C(=O)N[C@@H](CCCCN)C(=O)NCCOCCOCCOCCNC(=O)[C@H](CO)NC(=O)[C@H](CC(C)C)NC(=O)CNC(=O)[C@H](CCC(N)=O)NC(=O)[C@H](Cc1ccc(OP(=O)(O)O)cc1)NC(=O)CCCCNC(=O)c1cc(N=C=S)ccc1-c1c2ccc(=O)cc-2oc2cc(O)ccc12`, the outcome in assay [1] was Active.

Take `CC(C)C[C@H](NC(=O)CNC(=O)[C@H](CCC(N)=O)NC(=O)[C@H](Cc1ccc(OP(=O)(O)O)cc1)NC(=O)[C@H](CC(C)C)NC(=O)CCCCNC(=O)c1cc(N=C=S)ccc1-c1c2ccc(=O)cc-2oc2cc(O)ccc12)C(=O)N[C@@H](CO)C(N)=O` ({X2-Ava}-L[pY]QGLS-NH2): the Kd – broadly, a measure of binding affinity in units of concentration – in assay [3] is 8.9 µM. Same read-out and setting: in the case of `CC(C)C[C@H](NC(=O)CNC(=O)[C@H](CCC(N)=O)NC(=O)[C@H](Cc1ccc(OP(=O)(O)O)cc1)NC(=O)CCCCNC(=O)c1cc(N=C=S)ccc1-c1c2ccc(=O)cc-2oc2cc(O)ccc12)C(=O)N[C@@H](CO)C(N)=O` ({X2-Ava}-[pY]QGLS-NH2) it was 0.35 µM.

These data come from ChEMBL document CHEMBL1152771, “Identification of Shc Src homology 2 domain-binding peptoid-peptide hybrids” (J Med Chem, 2009).
